This is a sample that favours compounds with a hit; in the whole collection about 3.9% have one here.
TAAR1 antag = human TAAR1 antagonism. Q96RJ0. CHO RD-HGA16 TAAR1, Fluo-8 calcium fluorescence, antagonist. inhibition, % at 3 µM. 360,000 tested, 1.5% active. AID 624466;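 active = inhibition above a per-plate cutoff, the mean inhibition of test compounds on that plate plus 3 SD, cut at about 49% in these data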;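 also: 0% = DMSO plus EC80 beta-PEA response and 100% = DMSO alone without agonist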
Target sequence (Q96RJ0 whole entry, looked up): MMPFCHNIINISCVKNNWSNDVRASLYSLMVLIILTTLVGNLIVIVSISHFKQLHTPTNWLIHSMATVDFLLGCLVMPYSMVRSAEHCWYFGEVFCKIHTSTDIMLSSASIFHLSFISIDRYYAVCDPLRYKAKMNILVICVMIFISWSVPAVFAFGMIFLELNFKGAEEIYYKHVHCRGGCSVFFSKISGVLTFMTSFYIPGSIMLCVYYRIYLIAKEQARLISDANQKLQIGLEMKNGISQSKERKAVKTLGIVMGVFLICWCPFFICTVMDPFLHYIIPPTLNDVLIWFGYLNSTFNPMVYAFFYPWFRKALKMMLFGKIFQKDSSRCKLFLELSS
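Material: CHO RD-HGA16 cells bearing hTAAR1; compound dosing: one-point dosing, 3 µM nominal final; schedule: dye loading 75 min at 37 °C, then 30 min room temperature; measured by: calcium fluorescence with Fluo-8; control set: vehicle and agonist controls; replication: n of 1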
TMEM16A act = activators or potentiators of mouse TMEM16A chloride channel; AID 623877; Q8BHY3; B-score at 10 µM; 340,000 tested, 0.3% active; HEK293 TMEM16A/YFP-H148Q/I152L, iodide quench fluorescence; active compounds read low;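 active = fluorescence-ratio B-score plate-corrected deviation score at least 3 library SD below zero, with starting fluorescence score within 5 deviations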;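 also: channel opened by trigger with iodide after compound preincubation; score built on the fluorescence ratio of max minus min over baseline; more negative score means more quench and so TMEM16A activation or potentiation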
CRFBP-R2 agonist = CRF-BP/CRF-R2 complex agonism; HEK293 CRF-R2/CRF-BP, calcium dye fluorescence (FLIPR); percent of saturating CRF peptide response; activation, % at 13.2 µM; 350,000 tested, 0.46% active;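 active = activation of at least 50%, plus an integration ratio under a set limit after plate pattern correction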;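 also: plate controls were neutral control wells without compound for no effect and CRF at EC100 for full effect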
TMEM16A inh = blocks the mouse calcium-activated chloride channel TMEM16A; Q8BHY3; AID 588511; normalized B-score (activity score, 25-100; higher = stronger inhibition) at 10 µM; 310,000 tested, 1.2% active; HEK293 TMEM16A/YFP iodide influx fluorescence, ionomycin;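 active = ratio plate-corrected score three or more library SD toward inhibition, starting fluorescence score within five deviations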;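 also: score derived from kinetic fluorescence span divided by baseline fluorescence per well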
CRFR2-BP antag = antagonists of CRF-binding protein/CRF-R2 receptor complex; HEK293 CRF-R2/CRF-BP, CRF-induced calcium fluorescence; inhibition, % at 11.8 µM; 350,000 tested, 0.59% active; AID 588475;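 active = inhibition of the ligand-induced calcium signal above about 50% at the single tested concentration, limit read from the data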
TAAR1 agonist = agonists of human TAAR1; CHO RD-HGA16 TAAR1, Fluo-8 calcium fluorescence; vehicle wells 0%, saturating PEA agonist 100%; activation, % at 3 µM; 360,000 tested, 0.99% active;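 active = activation above the mean activation of all test compounds in the run plus 3 SD, cut at about 38% in these data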
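Assay system – CHO-derived RD-HGA16 cells with stable Gα16 and human TAAR1 · Compound dosing – one-point dosing at 3 µM (nominal) · Incubation – 17-24 h seeding, 75 min 37 °C dye, 30 min RT · Measured by – kinetic Fluo-8 calcium fluorescence · Control set – DMSO vehicle as 0%, PEA at EC100 as 100% · Repeats – single well for each compound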
* = called active by the depositor; i = inactive; . = no result given.

SMILES | TAAR1 antag | TMEM16A act | CRFBP-R2 agonist | TMEM16A inh | CRFR2-BP antag | TAAR1 agonist
Cc1ccc(S(=O)(=O)N2CCOCC2)cc1NC(=O)COC(=O)COc1cccc2c1OC(C)(C)C2 | -2 | i | 0 | i | 0 | 5
CCOC(=O)c1ccc(NC(=O)CN2C(=O)CSC2=O)cc1 | -5 | i | -1 | i | 102* | 6
COc1ccc(NC(=O)Nc2ccccc2OC)cc1 | 3 | i | -1 | i | 33 | 0
COc1ccccc1N1CCN(C(=O)c2sc3ncnc(N4CCN(c5ccccn5)CC4)c3c2C)CC1 | . | i | -1 | i | 5 | .
CCN(CC)CCN1CCN(c2cnc(C)cn2)CC1 | 15 | . | . | . | . | 1
COc1ccc(C2CC(c3cccs3)=NN2C(=O)CSc2nc(=O)n3cc(C)ccc3n2)cc1 (stereo not given) | -7 | i | 3 | i | 9 | 1
CCN(CC)C(=O)c1[nH]cnc1C(=O)Nc1cccc(Cl)c1 | -7 | i | 0 | . | -25 | 12
O=C(CCN1CCC(c2cccs2)=N1)c1cccs1 | -13 | i | 69* | i | -53 | 4
O=C(NCCc1ccccc1)c1ccc(NC(=O)c2cccnc2)cc1 | -4 | i | -1 | i | 8 | 11
O=C(Cc1ccccc1)Nc1ccc(N2CCOCC2)cc1 | 8 | i | -1 | i | -2 | 4
CCN(C(=O)CN(C1=NC2CS(=O)(=O)CC2S1)c1ccc(OC)cc1)c1cccc(C)c1 (stereo not given) | -2 | . | . | . | . | 1
Cc1ccc(C)c(Cn2c3ccccc3c3cnn(CC(=O)NCc4ccccn4)c(=O)c32)c1 | -3 | -7.2* | 0 | i | 5 | 1
Cc1ccc(C)c(OCCC(=O)OCC(=O)NCCc2ccc(S(N)(=O)=O)cc2)c1 | -1 | -4.8* | -1 | i | -4 | 3
O=C(c1ccc(NC(=S)NCc2ccc(Cl)cc2)cc1)N1CCCCC1 | 17 | i | 7 | i | -19 | 44*
CN(C)C(=O)c1ccc(Cc2cn(C)c3ccccc23)nc1 | -11 | . | . | . | . | 2
CCC(C(=O)Nc1cccc(C(F)(F)F)c1)c1ccccc1 (stereo not given) | 17 | -6.6* | 1 | i | 7 | 1
CCN(c1ccc(N=Cc2c(O)n(Cc3ccc(OC)cc3)c(=O)c3ccccc23)cc1)C(C)C | -4 | i | 127* | . | -99 | 5
COc1ccccc1C(=O)NNC1=C(C(=O)C(F)(F)F)CCC1 | -15 | i | 62* | i | 28 | -1
c1ccc2[nH]c(CN3CCN(c4ncnc5c4oc4ccccc45)CC3)nc2c1 | 6 | i | -2 | i | 13 | 0
CC1=CN2C(=N)/C(=C/c3ccco3)C(=O)N=C2S1 | 2 | i | -4 | i | -19 | 4
COc1cccc(COC(=O)Nc2ccccc2)c1OC | -14 | . | . | . | . | -1
Cc1ccc2c(c1)C1CN(C)CCC1N2Sc1ccccc1[N+](=O)[O-] (stereo not given) | -2 | i | 3 | i | -26 | 40*
Cc1cc(C)cc(C(=O)NCC(=O)OCC(=O)N2CCCC2)c1 | -4 | . | 4 | . | 7 | 0
CCOC(=O)C1CCCN(c2nc3c(C)cccn3c(=O)c2/C=C(\C#N)C(=O)NCc2ccco2)C1 (stereo not given) | 46 | i | -6 | i | 6 | 52*
Cc1c(NC(=O)c2c(N)sc3c2CCCC3)c(=O)n(-c2ccccc2)n1C | -2 | i | 0 | i | 1 | 0
O=C(CCl)Nc1ccccc1Sc1ccc(Cl)cc1 | 11 | i | 1 | i | 67* | 9
